From ChEMBL document CHEMBL1147042, “Modafinil enhances thalamocortical activity by increasing neuronal electrotonic coupling” (2007)
The source made the active and inactive calls. The calls are words filed in the database; no cut-off is given here.

Tests used:
Thalamocortex [1] = experiment: Induction of 10-Hz shock-stimulated C57BL/6 mouse thalamocortical activity assessed as increase in slope of rising phase at 0.2 uM after 15 mins by voltage-sensitive dye imaging method; format: functional, Brain
In short: (§1)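 Thalamocortical slices (350–400) came from C57BL/6 mice of either sex, P7–20, anesthetized with pentobarbital 120 mg/kg i.p. Slices recovered at 35°C for ≥30 min, then sat in oxygenated ACSF (pH 7.4) at 32°C. They were stained with RH 414 or di-4-ANEPPS (0.025 mg/ml). White matter received 10-Hz and/or 40-Hz electrical stimulation. Modafinil was bath-perfused and read at 15 min. Signal was ΔF/F.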

Rattus norvegicus [2] = species on record: Rattus norvegicus; experiment: Increase in electronic coupling in Sprague-Dawley rat cortical interneurons assessed as input conductance change at 50 uM by […]; format: functional
Cortex [3] = experiment: Induction of 40-Hz shock-stimulated Sprague-Dawley rat cortical activity assessed as increase in slope of rising phase after 15 mins by voltage-sensitive dye imaging method; format: functional
In short: (§2)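 Rat barrel-cortex slices (300–450 μm) came from Sprague–Dawley rats of either sex, P10–18. Slices recovered at 35°C for ≥30 min, then were held in oxygenated ACSF (pH 7.4) at 32°C. Staining used RH 414 or di-4-ANEPPS (0.025 mg/ml). White matter was stimulated at 10 Hz or 40 Hz. Modafinil was applied for 15 min. Optical response was taken as fractional fluorescence ΔF/F.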

Rattus norvegicus [4] = species on record: Rattus norvegicus; experiment: Increase in electronic coupling of Long-Evans rat inferior olivary neurons in presence of CaMK2 inhibitor KN93 by single-patch clamp method; format: functional
Cortex [5] = experiment: Induction of 10-Hz shock-stimulated Sprague-Dawley rat cortical activity assessed as increase in peak amplitude at 100 uM after 15 mins by voltage-sensitive dye imaging method; format: functional; in short: as §2
Thalamocortex [6] = experiment: Effect on paired-pulse ventrobasal stimulation induced excitatory postsynaptic current in 40-Hz shock-stimulated C57BL/6 mouse thalamocortical slices; format: functional, tissue-based; details: Brain
Rattus norvegicus [7] = species on record: Rattus norvegicus; experiment: Reduction of input resistance in Long-Evans rat inferior olivary neurons at 150 uM relative to control by single-patch clamp method; format: functional
In short: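 Input resistance was probed with hyperpolarizing current pulses before and after local application of modafinil (100–150 μM).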

Thalamocortex [8] = experiment: Effect on C57BL/6 mouse thalamocortical activity in presence of PKA inhibitor KT5720 by voltage-sensitive dye imaging method; format: functional; details: Brain
Thalamocortex [9] = experiment: Induction of 10-Hz shock-stimulated C57BL/6 mouse thalamocortical activity assessed as increase in slope of rising phase after 15 mins by voltage-sensitive dye imaging method; format: functional, Brain; in short: as §1
Thalamocortex [10] = experiment: Effect on C57BL/6 mouse thalamocortical activity in presence of CaMK2 inhibitor KN93 by voltage-sensitive dye imaging method; format: functional; details: Brain
Cortex [11] = experiment: Induction of 10-Hz shock-stimulated Sprague-Dawley rat cortical activity assessed as increase in peak amplitude at 0.2 uM after 15 mins by voltage-sensitive dye imaging method; format: functional; in short: as §2
Cortex [12] = experiment: Induction of 40-Hz shock-stimulated Sprague-Dawley rat cortical activity assessed as increase in peak amplitude at 0.2 uM after 15 mins by voltage-sensitive dye imaging method; format: functional; in short: as §2
Thalamocortex [13] = experiment: Effect on excitatory synaptic transmission in C57BL/6 mouse thalamocortical slices assessed as increase in input conductance in presence of GABAA, GABAB and NMDA blockers by single patch clamp recording; format: functional, Brain
Thalamocortex [14] = experiment: Induction of 40-Hz shock-stimulated C57BL/6 mouse thalamocortical activity assessed as increase in peak amplitude at 100 uM after 15 mins by voltage-sensitive dye imaging method; format: functional, Brain; in short: as §1
[15] = Increase in electronic coupling in Sprague-Dawley rat cortical interneurons assessed as coupling coefficient at 100 uM by […]; format: functional
Cortex [16] = experiment: Induction of 40-Hz shock-stimulated Sprague-Dawley rat cortical activity assessed as increase in slope of rising phase at 0.2 uM after 15 mins by voltage-sensitive dye imaging method; format: functional; in short: as §2
Thalamocortex [17] = experiment: Induction of 40-Hz shock-stimulated C57BL/6 mouse thalamocortical activity assessed as increase in peak amplitude at 0.2 uM after 15 mins by voltage-sensitive dye imaging method; format: functional, Brain; in short: as §1
Cortex [18] = experiment: Induction of 40-Hz shock-stimulated Sprague-Dawley rat cortical activity assessed as increase in peak amplitude at 100 uM after 15 mins by voltage-sensitive dye imaging method; format: functional; in short: as §2
Thalamocortex [19] = experiment: Induction of 10-Hz shock-stimulated C57BL/6 mouse thalamocortical activity assessed as increase in peak amplitude at 100 uM after 15 mins by voltage-sensitive dye imaging method; format: functional, Brain; in short: as §1
Thalamocortex [20] = experiment: Induction of 10-Hz shock-stimulated C57BL/6 mouse thalamocortical activity assessed as increase in peak amplitude at 0.2 uM after 15 mins by voltage-sensitive dye imaging method; format: functional, Brain; in short: as §1
Thalamocortex [21] = experiment: Induction of 40-Hz shock-stimulated C57BL/6 mouse thalamocortical activity assessed as increase in slope of rising phase after 15 mins by voltage-sensitive dye imaging method; format: functional, Brain; in short: as §1
Cortex [22] = experiment: Induction of 10-Hz shock-stimulated Sprague-Dawley rat cortical activity assessed as increase in slope of rising phase after 15 mins by voltage-sensitive dye imaging method; format: functional; in short: as §2
Rattus norvegicus [23] = species on record: Rattus norvegicus; experiment: Reversal of increase in electronic coupling in Sprague-Dawley rat cortical interneurons assessed as input conductance change at 50 uM in presence of gap junction inhibitor mefloquine by […]; format: functional
Thalamocortex [24] = experiment: Induction of 40-Hz shock-stimulated C57BL/6 mouse thalamocortical activity assessed as increase in slope of rising phase at 0.2 uM after 15 mins by voltage-sensitive dye imaging method; format: functional, Brain; in short: as §1
Rattus norvegicus [25] = species on record: Rattus norvegicus; experiment: Increase in electronic coupling of Long-Evans rat inferior olivary neurons at 150 uM by single-patch clamp method; format: functional
In short: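 Paired patch recording was done at 32°C in ACSF. Hyperpolarizing current was injected into one neuron of a pair. Coupling coefficient = coupled-cell response ÷ injected-cell response, averaged over 10–20 trials. Measured before and after 150 μM modafinil; n = 7 pairs.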

Cortex [26] = experiment: Induction of 10-Hz shock-stimulated Sprague-Dawley rat cortical activity assessed as increase in slope of rising phase at 0.2 uM after 15 mins by voltage-sensitive dye imaging method; format: functional; in short: as §2

In the case of NC(=O)C[S+]([O-])C(c1ccccc1)c1ccccc1 (stereo unspecified) [MODAFINIL], the Activity (Thalamocortex [1]) is reported as 67%, the Activity (Rattus norvegicus [2]) is reported as “Active” and the Activity (Cortex [3]) is reported as 32%. The Activity (Rattus norvegicus [4]) was “inactive”, the Activity (Cortex [5]) was 65% and the Activity (Thalamocortex [6]) was “inactive”. The Activity (Rattus norvegicus [7]) was “Active”, the Activity (Thalamocortex [8]) was “Active” and the Activity (Thalamocortex [9]) was 31%. For the same compound, the Activity (Thalamocortex [10]) was “inactive”, the Activity (Cortex [11]) was 70% and the Activity (Cortex [12]) was 75%. It also gave an Activity (Thalamocortex [13]) of 31%, an Activity (Thalamocortex [14]) of 75% and an Activity [15] of 70%. It also gave an Activity (Cortex [16]) of 35%, an Activity (Thalamocortex [17]) of 75% and an Activity (Cortex [18]) of 75%. For the same compound, the Activity (Thalamocortex [19]) was 65%, the Activity (Thalamocortex [20]) was 70% and the Activity (Thalamocortex [21]) was 32%. The Activity (Cortex [22]) was 31%, the Activity (Rattus norvegicus [23]) was “Active” and the Activity (Thalamocortex [24]) was 35%. The Activity (Rattus norvegicus [25]) was “Active” and the Activity (Cortex [26]) was 67%.
